Test results as given in ChEMBL document CHEMBL3244187, “Structure--activity relationships in cephalosporins prepared from penicillins. 2. Analogues of cephalexin substituted in the 3-methyl group” (J Med Chem, 1977).
In brackets after ≈: the same amount, converted by molar mass. Activity calls are given as the source filed them. The rule behind the calls is not given here.

Tests used:
[1] = system: Staphylococcus aureus; experiment: Antibacterial activity against beta-lactamase producing benzylpenicillin-resistant Staphylococcus aureus Russell after 18 hrs by serial dilution method; type: functional
Procedure, shortened: (§1)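 MICs by serial dilution on nutrient agar. Inoculum 0.001 mL of undiluted overnight broth culture. Plates incubated 18 h at 37 °C before reading. The S. aureus Russell strain produces β-lactamase and resists benzylpenicillin.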

[2] = system: Escherichia coli; experiment: Antibacterial activity against Escherichia coli after 18 hrs by serial dilution method; type: functional
Procedure, shortened: (§2)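 MICs by serial dilution on nutrient agar. Inoculum 0.001 mL of undiluted overnight broth culture. Plates incubated at 37 °C for 18 h before reading.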

[3] = system: Salmonella typhi; experiment: Antibacterial activity against Salmonella typhi after 18 hrs by serial dilution method; type: functional, Salmonella enterica subsp. enterica serovar Typhi; conditions: Salmonella enterica; procedure, shortened: as §1
[4] = system: Shigella sonnei; experiment: Antibacterial activity against Shigella sonnei after 18 hrs by serial dilution method; type: functional; procedure, shortened: as §2
[5] = system: Klebsiella aerogenes; experiment: Antibacterial activity against Klebsiella aerogenes after 18 hrs by serial dilution method; type: functional; procedure, shortened: as §2
[6] = system: Proteus mirabilis; experiment: Antibacterial activity against Proteus mirabilis after 18 hrs by serial dilution method; type: functional; procedure, shortened: as §2
[7] = Drug level in mouse blood at 50 mg/kg, po after 15 mins by microbiological assay
[8] = Drug level in mouse blood at 50 mg/kg, po after 30 mins by microbiological assay; type: ADME, organism-based; parameters: dose 50 mg/kg, route oral; conditions: read-out: Drug uptake
Procedure, shortened: (§3)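 Mice given a single 50 mg/kg dose by the route in the line. Groups of five killed at each time point and blood taken from the cut axilla, heparinized and stored at 4 °C. Blood assayed the same day by large-plate microbiological assay with Sarcina lutea NCTC 8340, overnight at 30 °C. Standards made in mouse blood, with pH 7.2 phosphate-buffered saline as diluent.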

[9] = Drug level in mouse blood at 50 mg/kg, po after 1 hr by microbiological assay; type: ADME, organism-based; parameters: dose 50 mg/kg, route oral; conditions: read-out: Drug uptake; procedure, shortened: as §3
[10] = Drug level in mouse blood at 50 mg/kg, po after 2 hrs by microbiological assay; type: ADME, organism-based; parameters: dose 50 mg/kg, route oral; conditions: read-out: Drug uptake; procedure, shortened: as §3
[11] = Drug level in mouse blood at 50 mg/kg, po after 4 hrs by microbiological assay; type: ADME, organism-based; parameters: dose 50 mg/kg, route oral; conditions: read-out: Drug uptake; procedure, shortened: as §3
[12] = Drug level in mouse blood at 50 mg/kg, sc after 10 mins by microbiological assay; type: ADME, organism-based; parameters: dose 50 mg/kg, route subcutaneous; conditions: read-out: Drug uptake; procedure, shortened: as §3
[13] = Drug level in mouse blood at 50 mg/kg, sc after 20 mins by microbiological assay; type: ADME, organism-based; parameters: dose 50 mg/kg, route subcutaneous; conditions: read-out: Drug uptake; procedure, shortened: as §3
[14] = Drug level in mouse blood at 50 mg/kg, sc after 30 mins by microbiological assay; type: ADME, organism-based; parameters: dose 50 mg/kg, route subcutaneous; conditions: read-out: Drug uptake; procedure, shortened: as §3
[15] = Drug level in mouse blood at 50 mg/kg, sc after 1 hr by microbiological assay; type: ADME, organism-based; parameters: dose 50 mg/kg, route subcutaneous; conditions: read-out: Drug uptake; procedure, shortened: as §3
[16] = Drug level in mouse blood at 50 mg/kg, sc after 2 hrs by microbiological assay; type: ADME, organism-based; parameters: dose 50 mg/kg, route subcutaneous; conditions: read-out: Drug uptake; procedure, shortened: as §3
[17] = Drug level in mouse blood at 50 mg/kg, sc after 4 hrs by microbiological assay; type: ADME, organism-based; parameters: dose 50 mg/kg, route subcutaneous; conditions: read-out: Drug uptake; procedure, shortened: as §3
[18] = system: Staphylococcus aureus; experiment: Antibacterial activity against Staphylococcus aureus Smith infected in sc dosed mouse administered 1 hr post infection; type: functional
Procedure, shortened: (§4)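 Infected mice were treated subcutaneously or orally. Protection is expressed as CD50 in mg/kg, as the total dose given.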

[19] = system: Staphylococcus aureus; experiment: Antibacterial activity against Staphylococcus aureus Smith infected in sc dosed mouse administered 1 hr and 5 hrs post infection; type: functional; procedure, shortened: as §4
[20] = system: Escherichia coli; experiment: Antibacterial activity against Escherichia coli 8 infected in sc dosed mouse administered 1 hr post infection; type: functional; procedure, shortened: as §4
[21] = system: Escherichia coli; experiment: Antibacterial activity against Escherichia coli 8 infected in sc dosed mouse administered 1 hr and 5 hrs post infection; type: functional; procedure, shortened: as §4
[22] = system: Proteus mirabilis; experiment: Antibacterial activity against Proteus mirabilis 13 infected in sc dosed mouse administered 1 hr post infection; type: functional; procedure, shortened: as §4
[23] = system: Proteus mirabilis; experiment: Antibacterial activity against Proteus mirabilis 13 infected in sc dosed mouse administered 1 hr and 5 hrs post infection; type: functional; procedure, shortened: as §4
[24] = system: Staphylococcus aureus; experiment: Antibacterial activity against Staphylococcus aureus Smith infected in po dosed mouse administered 1 hr post infection; type: functional; procedure, shortened: as §4
[25] = system: Staphylococcus aureus; experiment: Antibacterial activity against Staphylococcus aureus Smith infected in po dosed mouse administered 1 hr and 5 hrs post infection; type: functional; procedure, shortened: as §4
[26] = system: Escherichia coli; experiment: Antibacterial activity against Escherichia coli 8 infected in po dosed mouse administered 1 hr post infection; type: functional; procedure, shortened: as §4
[27] = system: Escherichia coli; experiment: Antibacterial activity against Escherichia coli 8 infected in po dosed mouse administered 1 hr and 5 hrs post infection; type: functional; procedure, shortened: as §4
[28] = system: Staphylococcus aureus; experiment: Antibacterial activity against Staphylococcus aureus Oxford after 18 hrs by serial dilution method; type: functional; procedure, shortened: as §2
[29] = Drug level in mouse blood at 50 mg/kg, po after 10 mins by microbiological assay; type: ADME, organism-based; parameters: dose 50 mg/kg, route oral; conditions: read-out: Drug uptake; procedure, shortened: as §3
[30] = Drug level in mouse blood at 50 mg/kg, po after 20 mins by microbiological assay; type: ADME, organism-based; parameters: dose 50 mg/kg, route oral; conditions: read-out: Drug uptake; procedure, shortened: as §3
[31] = Drug level in mouse blood at 50 mg/kg, iv after 10 mins by microbiological assay; type: ADME, organism-based; parameters: dose 50 mg/kg, route intravenous; conditions: read-out: Drug uptake; procedure, shortened: as §3
[32] = Drug level in mouse blood at 50 mg/kg, iv after 20 mins by microbiological assay; type: ADME, organism-based; parameters: dose 50 mg/kg, route intravenous; conditions: read-out: Drug uptake; procedure, shortened: as §3
[33] = Drug level in mouse blood at 50 mg/kg, iv after 30 mins by microbiological assay; type: ADME, organism-based; parameters: dose 50 mg/kg, route intravenous; conditions: read-out: Drug uptake; procedure, shortened: as §3
[34] = Drug level in mouse blood at 50 mg/kg, iv after 1 hr by microbiological assay; type: ADME, organism-based; parameters: dose 50 mg/kg, route intravenous; conditions: read-out: Drug uptake; procedure, shortened: as §3
[35] = Drug level in mouse blood at 50 mg/kg, iv after 2 hrs by microbiological assay; type: ADME, organism-based; parameters: dose 50 mg/kg, route intravenous; conditions: read-out: Drug uptake; procedure, shortened: as §3
[36] = Drug level in mouse blood at 50 mg/kg, iv after 4 hrs by microbiological assay; type: ADME, organism-based; parameters: dose 50 mg/kg, route intravenous; conditions: read-out: Drug uptake; procedure, shortened: as §3
[37] = Drug metabolism in mouse assessed as metabolite level in urine by Sarcina lutea antibacterial assay; type: ADME
Procedure, shortened: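 Urine from dosed mice run on paper strip chromatography in butanol-ethanol-water (4:1:5). Active zones located on agar plates seeded with Sarcina lutea.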

[38] = system: Pseudomonas aeruginosa; experiment: Antibacterial activity against cephalosporin-resistant Pseudomonas aeruginosa after 18 hrs by serial dilution method; type: functional, organism-based; procedure, shortened: as §1
[39] = system: Morganella morganii; experiment: Antibacterial activity against cephalosporin-resistant Proteus morganii after 18 hrs by serial dilution method; type: functional, organism-based; procedure, shortened: as §1
[40] = system: Enterobacter cloacae; experiment: Antibacterial activity against cephalosporin-resistant Enterobacter cloacae after 18 hrs by serial dilution method; type: functional, organism-based; procedure, shortened: as §1

CC1=C(C(=O)O)N2C(=O)[C@@H](NC(=O)[C@H](N)c3ccccc3)[C@H]2SC1 [CEPHALEXIN ANHYDROUS]
MIC [1]: 5 µg/mL (≈ 14.4 µM)
MIC [2]: 12.5 µg/mL (≈ 36 µM)
MIC [3]: 5 µg/mL (≈ 14.4 µM)
MIC [4]: 5 µg/mL (≈ 14.4 µM)
MIC [5]: 5 µg/mL (≈ 14.4 µM)
MIC [6]: 12.5 µg/mL (≈ 36 µM)
concentration at 0.25 h [7]: 23900 ng/mL
concentration at 0.5 h [8]: 21700 ng/mL
concentration at 1 h [9]: 8300 ng/mL
concentration at 2 h [10]: 2500 ng/mL
concentration at 4 h [11]: 560 ng/mL
concentration at 10 min [12]: 27000 ng/mL
concentration at 20 min [13]: 20500 ng/mL
concentration at 0.5 h [14]: 13300 ng/mL
concentration at 1 h [15]: 3000 ng/mL
concentration at 2 h [16]: 420 ng/mL
concentration at 4 h [17]: < 150 ng/mL
CD50 [18]: 0.46 mg/kg
CD50 [19]: 1 mg/kg
CD50 [20]: 7.4 mg/kg
CD50 [21]: 17 mg/kg
CD50 [22]: 64 mg/kg
CD50 [23]: 84 mg/kg
CD50 [24]: 0.25 mg/kg
CD50 [25]: 0.38 mg/kg
CD50 [26]: 8.5 mg/kg
CD50 [27]: 17 mg/kg
MIC [28]: 1.25 µg/mL (≈ 3.6 µM)

N[C@@H](C(=O)N[C@@H]1C(=O)N2C(C(=O)O)=C(Cc3ccc(C(=O)O)cc3)CS[C@H]12)c1ccccc1
MIC [5]: 2.5 µg/mL (≈ 5.35 µM)
concentration at 10 min [29]: < 1000 ng/mL
concentration at 20 min [30]: < 1000 ng/mL
concentration at 0.5 h [8]: 1600 ng/mL
concentration at 1 h [9]: 2400 ng/mL
concentration at 2 h [10]: 2300 ng/mL
concentration at 4 h [11]: 1900 ng/mL
concentration at 10 min [12]: 75200 ng/mL
concentration at 20 min [13]: 87400 ng/mL
concentration at 0.5 h [14]: 68800 ng/mL
concentration at 1 h [15]: 48000 ng/mL
concentration at 2 h [16]: 22000 ng/mL
concentration at 4 h [17]: 9300 ng/mL
concentration at 10 min [31]: 70300 ng/mL
concentration at 20 min [32]: 48200 ng/mL
concentration at 0.5 h [33]: 39200 ng/mL
concentration at 1 h [34]: 25400 ng/mL
concentration at 2 h [35]: 4500 ng/mL
concentration at 4 h [36]: 2400 ng/mL
CD50 [18]: 1.25 mg/kg
CD50 [19]: 1.8 mg/kg
CD50 [20]: 130 mg/kg
CD50 [21]: 60 mg/kg
CD50 [22]: 14 mg/kg
CD50 [23]: 19 mg/kg
CD50 [24]: 17 mg/kg
CD50 [25]: 28 mg/kg
CD50 [26]: >1000 mg/kg
CD50 [27]: 2000 mg/kg
Drug metabolism [37]: metabolite_detected
Activity [38]: inactive
Activity [39]: inactive
Activity [40]: inactive
